# Bioassay records from PubChem.
# Compounds with a hit are over-represented: about 3.2% of the library has one in this group of screens.
# Ecoli rRNA inh: inhibitors of bacterial rRNA selective over humanized ribosomes | E. coli WT GFP vs humanized-ribosome RFP mutants, fluorescence, 24 h; stronger effect = lower value; DMSO median 0, no signal -100 | GFP signal change (wild-type ribosome), % (test concentration not listed) | 1.6% of 350,000 active | AID 720706;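 active = significant combined selectivity score with lowered wild-type GFP, culture density cut under 30%, mutant RFP and density less affected; inactive = any of these conditions unmet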
# DENV2 CPE: DENV2-induced cell death inhibition. DENV2-infected cells, cytopathic effect rescue, plate reader. 1.7% of 350,000 active. AID 651640. CPE inhibition, % at 9.99 µM; in the data active = CPE inhibition above about 20%, passing the limit was not always enough; inconclusive = no clear call, values can overlap the other calls; tested in BHK-21 cells;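 also: 0% = median of neutral control wells and 100% = median of positive control wells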
# AF4-AF9 inh: MLL-AF4/AF9 protein interaction inhibition; P42568; AlphaScreen, biotin-AF4 peptide binding to FLAG-AF9; inhibition, % at 10 µM; 0.47% of 350,000 active; AID 651704;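 active = every replicate reaching a set inhibition limit, whatever the replicate mean, cut at about 25% in these data; inconclusive = mean inhibition reaches that limit but some replicates miss it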;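 also: 0% = plate neutral control median and 100% = total signal loss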
# Target sequence (P42568 whole entry, looked up): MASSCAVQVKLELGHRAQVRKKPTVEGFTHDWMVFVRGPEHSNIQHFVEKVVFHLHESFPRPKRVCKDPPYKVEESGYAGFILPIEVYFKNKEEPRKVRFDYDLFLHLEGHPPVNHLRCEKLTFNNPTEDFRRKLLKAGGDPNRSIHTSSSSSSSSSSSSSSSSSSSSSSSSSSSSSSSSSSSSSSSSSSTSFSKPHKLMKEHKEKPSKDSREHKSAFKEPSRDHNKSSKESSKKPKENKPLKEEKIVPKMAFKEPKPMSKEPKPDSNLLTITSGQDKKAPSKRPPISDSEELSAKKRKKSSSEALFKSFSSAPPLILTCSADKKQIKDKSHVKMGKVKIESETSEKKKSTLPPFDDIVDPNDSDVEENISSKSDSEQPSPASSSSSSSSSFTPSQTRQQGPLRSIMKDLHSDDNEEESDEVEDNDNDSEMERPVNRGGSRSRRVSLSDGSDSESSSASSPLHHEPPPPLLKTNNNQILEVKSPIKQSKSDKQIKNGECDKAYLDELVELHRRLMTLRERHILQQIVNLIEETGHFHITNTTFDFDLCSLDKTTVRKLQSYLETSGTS
# S100A4 inh HTS: inhibitors of human S100A4 binding to myosin IIA peptide; S100A4/TAMRA-MyoIIA peptide fluorescence polarization; inhibition, % at 10.7 µM; 0.14% of 360,000 active; AID 652163;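 active = mean inhibition of at least 70% across replicates, with every replicate also reaching that level; inconclusive = mean inhibition reaches 70% but some replicates fall short; inactive = mean inhibition below 70%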
#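 Material: S100A4 monomer protein | Medium: HEPES pH 7.2 with CaCl2, KCl, NaCl, DTT, Triton | Reagent: Labelled myosin peptide probe, 5 nM | Doses: One dose per compound | Times: 5 min incubation before reading | Benchmarks: Neutral control DMSO, positive control TFP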
# PfHsp90 yeast 2: inhibits growth of yeast expressing Plasmodium falciparum Hsp90; AID 504621; S. cerevisiae expressing PfHsp90, BacTiter-Glo ATP, 48 h; yeast lacking PDR1 and PDR3 efflux regulators; inhibition, % at 9.4 µM; 0.32% of 310,000 active;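 active = every replicate shows inhibition above about 80%, whatever the replicate mean, limit read from the data; inconclusive = mean inhibition reaches the set limit but some replicate falls short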;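 also: 0% = DMSO neutral controls and 100% = 20 µM radicicol positive controls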
# Cneo AK release: Cryptococcus neoformans lysis via adenylate kinase release; C. neoformans lysis, adenylate kinase release luminescence, 4 h; normalised: neutral wells 0, clomiphene wells 100; lysis activity, % at 15 µM; 0.2% of 360,000 active; AID 651654;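 active = mean lysis activity across replicates of at least 80%, whatever share of replicates individually reach that level; inactive = mean lysis activity below 80%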
#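 Material: C. neoformans cells | Amount: Yeast cell density of 5 × 10^6 cells/mL | Medium: Fresh YPD growth medium | Dosing: Single dose | Times: Static 4 h at 37 °C with compound, 1 h detection | Detection: AK luminescence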
# The depositor's hits bear a star; u = inconclusive; x = no result given.
SMILES,Ecoli rRNA inh,DENV2 CPE,AF4-AF9 inh,S100A4 inh HTS,PfHsp90 yeast 2,Cneo AK release
CO[C@@H]1CN(C)C(=O)c2ccc(NC(=O)c3cccc(F)c3)cc2OC[C@H](C)N(C)C[C@H]1C,-0.8,37.0*,-4.5,10.6,x,-0.4
COc1ccc(/C=C/C(=O)c2ccc([N+](=O)[O-])o2)cc1,0.9,x,1.5,13.2,14.9,-1.8
Cc1cccc(NC(=O)Nc2ccc3c(c2)C(=O)N(C)[C@@H]2CC[C@@H](CC(=O)O)O[C@H]2CO3)c1,5.4,71.9*,0.7,-4.2,x,-0.3
CC(C)(C)/C(COc1ccccc1[N+](=O)[O-])=N/O,-17.0*,-1.2,2.7,-1.0,14.7,2.3
O=C(CCCC(=O)c1ccc(O)cc1)c1ccc(O)cc1,-18.9,-19.2,0.8,-2.8,12.5,0.7
CCCN1C[C@@H](C)[C@@H](OC)CN(C)C(=O)c2cc(NC(=O)c3cccc(F)c3)ccc2OC[C@@H]1C,-1.2,27.4*,-0.4,-2.7,x,-1.4
C[C@H](CO)N1C[C@H](C)[C@H](CN(C)C(=O)NC2CCCCC2)Oc2ccc(NS(=O)(=O)c3ccccc3)cc2C1=O,-1.9,-4.1,-2.1,4.3,x,-0.8
Cc1[nH]c2ccc(C(=O)N3CCN(c4ccccc4Cl)CC3)cc2c1C,-5.1,-2.5,3.5,-2.6,7.6,5.6
NC(=O)CC(NC(=O)c1cccc(Br)c1)c1ccc(NCCN2CCOCC2)c([N+](=O)[O-])c1 (configuration not stated),9.7,29.2*,2.3,-0.4,x,x
COc1ccccc1C(=O)Nc1ccc2c(c1)C(=O)N(C)C[C@H](OC)[C@@H](C)CN(CC1CC1)[C@@H](C)CO2,-1.0,u,1.5,-16.4,x,96.3*
O=C(C[C@H]1C[C@@H]2c3cc(NC(=O)NC4CCCC4)ccc3O[C@@H]2[C@H](CO)O1)NCc1cccnc1,2.1,12.8,-1.8,-12.4,x,x
Cc1ccc(S(=O)(=O)Nc2ccc3c(c2)CC(=O)N([C@H](C)CO)C[C@H](C)[C@H](CN(C)S(=O)(=O)c2cn(C)cn2)O3)cc1,3.1,2.7,1.0,0.4,x,3.2
O=C(Nc1cccc(Cl)c1)N1C[C@@H]2[C@H](c3ccccc31)[C@H](CO)N2C(=O)C1CCCC1,-14.2,-7.1,1.6,-11.0,x,0.6
C[C@H](CO)N1C[C@H](C)[C@@H](CN(C)C(=O)Nc2ccccc2)Oc2ccc(NS(=O)(=O)c3ccc(Cl)cc3)cc2CC1=O,2.6,58.3*,-0.6,-27.8,x,0.2
O=C(CCN1CCCCC1)NCC[C@@H]1CC[C@H](NC(=O)C2CCCCC2)[C@@H](CO)O1,4.5,-6.0,-4.1,7.1,x,x
COCC(=O)N[C@H]1CC[C@H](CC(=O)N2CCCCC2)O[C@@H]1CO,1.6,-12.5,-5.4,5.6,x,9.5
CCOc1ccc(OCC)c(NC(=O)CSc2nc3c(c(=O)n(C)c(=O)n3C)n2C(C)C)c1,-27.4*,-1.0,3.5,-21.8,20.5,5.8
CCN1CCCC1CNC(=O)c1ccc2c(c1)NC(=O)/C(=C\c1ccc(OC)c(OC)c1)S2 (configuration not stated),-1.4,u,40.0*,-6.8,-0.7,0.5
COc1cc(/C=N/N(C)S(=O)(=O)c2ccc(C)cc2)cc([N+](=O)[O-])c1O,6.0,-3.4,31.3*,0.1,-104.9,3.5
COc1ccccc1C#Cc1ccc2c(c1)[C@H]1[C@H](CCN1C(=O)CN1CCOCC1)[C@H](CO)N2,1.6,-3.1,x,x,x,-10.8
CSc1ccccc1NC(=O)Cn1c([N+](=O)[O-])cnc1C,8.5,u,42.1*,-0.5,13.9,-7.7
C[C@H]1CN([C@@H](C)CO)S(=O)(=O)c2ccc(-c3cccc(C#N)c3)cc2O[C@@H]1CN(C)C(=O)C1CC1,-0.8,u,2.3,-12.9,x,3.2
O=C(NN=Cc1c(O)ccc2ccccc12)C1CC1,-16.8*,-0.5,1.5,-1.6,-13.7,1.0
CC1CCc2c(sc(NC(=O)CSc3ncn[nH]3)c2C#N)C1 (configuration not stated),-19.4*,3.6,x,2.0,11.0,-5.4
